Laboratory results taken from publication PMC5110367 (Nature chemical biology, 2016).
Where a chain is given by its changes, count along the chain named. Like-named read-outs stand apart in the source and are kept apart here. Blank lines part the entries; values can stand above or below the molecule they belong to.

What was measured:
PPARγ = biological target: T1, PPARγ (Mus musculus, UniProt P37238); experiment: GW9662 against rosiglitazone-stimulated PPRE-luciferase in Pparb-null astrocytes; assay type: cell-based; settings: GW9662 30 min before rosiglitazone
T1 sequence (P37238 1-505): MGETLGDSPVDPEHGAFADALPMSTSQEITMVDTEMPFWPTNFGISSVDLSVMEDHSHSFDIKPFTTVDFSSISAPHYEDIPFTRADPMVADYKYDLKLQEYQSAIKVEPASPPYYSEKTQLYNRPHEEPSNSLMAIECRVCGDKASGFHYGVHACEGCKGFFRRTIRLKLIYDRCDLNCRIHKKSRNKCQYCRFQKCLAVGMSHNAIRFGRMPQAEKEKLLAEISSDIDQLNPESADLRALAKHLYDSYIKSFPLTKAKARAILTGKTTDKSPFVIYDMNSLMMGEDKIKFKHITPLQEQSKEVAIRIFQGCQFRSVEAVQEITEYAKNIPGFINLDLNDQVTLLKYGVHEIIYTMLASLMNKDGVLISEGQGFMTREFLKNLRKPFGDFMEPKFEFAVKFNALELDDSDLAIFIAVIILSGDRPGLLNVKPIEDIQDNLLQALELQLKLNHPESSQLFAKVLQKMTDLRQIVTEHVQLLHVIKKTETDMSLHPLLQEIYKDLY

Y464D-Ppara = biological target: T2, Y464D-Ppara (Mus musculus, UniProt P23204, Y464D); assay type: cell-based
T2 sequence (P23204 1-468 Y464D): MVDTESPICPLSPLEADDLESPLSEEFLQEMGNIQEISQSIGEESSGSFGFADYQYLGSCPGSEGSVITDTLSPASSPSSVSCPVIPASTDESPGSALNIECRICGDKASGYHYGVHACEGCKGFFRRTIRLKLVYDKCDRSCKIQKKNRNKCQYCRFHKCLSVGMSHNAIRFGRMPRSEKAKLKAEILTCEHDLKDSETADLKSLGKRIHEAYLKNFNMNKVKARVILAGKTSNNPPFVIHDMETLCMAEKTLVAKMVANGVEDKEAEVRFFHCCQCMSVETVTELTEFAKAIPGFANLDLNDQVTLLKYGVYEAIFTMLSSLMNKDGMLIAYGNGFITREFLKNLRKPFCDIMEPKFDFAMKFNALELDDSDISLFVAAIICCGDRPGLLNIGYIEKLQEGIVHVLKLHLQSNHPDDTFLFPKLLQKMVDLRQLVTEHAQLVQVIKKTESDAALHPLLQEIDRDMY

Y314D-Ppara = biological target: T3, Y314D-Ppara (Mus musculus, UniProt P23204, Y314D); assay type: cell-based
T3 sequence (P23204 1-468 Y314D): T2 sequence (P23204 1-468 Y464D) with Y314D, D464Y

Y314D/Y464D-Ppara = biological target: T4, Y314D/Y464D-Ppara (Mus musculus, UniProt P23204, Y314D/Y464D); assay type: cell-based
T4 sequence (P23204 1-468 Y314D/Y464D): T2 sequence (P23204 1-468 Y464D) with Y314D

[1] = system: Ppara-null hippocampal neurons; experiment: Dendritic spine density; assay type: cell-based, mouse; settings: Ppara-null neurons transduced with lenti-FL-Ppara or lenti-Y464D-Ppara
Procedure, shortened: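 Ppara-null hippocampal neurons were taken from E18 fetuses and treated with 10 μM AraC to remove glia. They were differentiated 9–10 days, then transduced 48 h with lentivirions carrying GFP (vector), FL-Ppara or Y464D-Ppara. Neurons then received vehicle (DMSO) or test compound for 24 h. They were stained with Dylight-554-phalloidin, and spine density was scored by fluorescence microscopy.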

[2] = system: PPRE-driven luciferase activity; experiment: PPRE-luciferase assay in Ppara-null astrocytes transduced with empty vector; assay type: cell-based, mouse; settings: 4 h
Procedure, shortened: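 Ppara-null astrocytes came from mixed glial cultures of 7-d-old pups. They were transduced 48 h with empty-vector lentivirions and transfected with tk-PPREx3-Luc reporter. After 24 h they were treated with different doses of test compound for 4 h, then luciferase activity was read. Values are mean ± SD of three independent experiments.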

FL-Ppara = biological target: T5, FL-Ppara (Mus musculus, UniProt P23204); assay type: cell-based
T5 sequence (P23204 1-468): T2 sequence (P23204 1-468 Y464D) with D464Y

Compound: O=C(Nc1ccccc1)c1cc([N+](=O)[O-])ccc1Cl [GW9662]
effect on rosiglitazone-mediated PPRE-luciferase activity (PPARγ): Inhibition of rosiglitazone-mediated increase in PPRE-luciferase activity

PPRE-luciferase activity (Y464D-Ppara): no luciferase activity | PPRE-luciferase activity (Y314D-Ppara): no luciferase activity | PPRE-luciferase activity (Y314D/Y464D-Ppara): no luciferase activity
Compound: Cc1cccc(Nc2cc(Cl)nc(SCC(=O)O)n2)c1C [WY14643, reference compound]
density of dendritic spines [1]: stimulated the density of spines only when Ppara-null neurons were transduced with lenti-FL-Ppara, but not lenti-Y464D-Ppara | PPRE-driven luciferase activity [2]: unable to induce PPRE-luciferase activity | PPRE-luciferase reporter activity (FL-Ppara): markedly induced PPRE-luciferase activity

PPRE-luciferase activity (Y464D-Ppara; Ppara-null astrocytes transduced with lenti-Y464D-Ppara, 4 h): no luciferase activity | PPRE-luciferase activity (Y314D-Ppara; Ppara-null astrocytes transduced with lenti-Y314D-Ppara, 4 h): no luciferase activity | PPRE-luciferase activity (Y314D/Y464D-Ppara; Ppara-null astrocytes transduced with lenti-Y314D/Y464D-Ppara, 4 h): no luciferase activity
Compound: CCOC(=O)C(C)(C)Oc1ccc(Cl)cc1 [clofibrate, reference compound]
PPRE-driven luciferase activity [2]: unable to induce PPRE-luciferase activity | PPRE-luciferase reporter activity (FL-Ppara; Ppara-null astrocytes transduced with lenti-FL-Ppara, 4 h): markedly induced PPRE-luciferase activity

Compound: CC(C)OC(=O)C(C)(C)Oc1ccc(C(=O)c2ccc(Cl)cc2)cc1 [fenofibrate]
PPRE-driven luciferase activity [2]: unable to induce PPRE-luciferase activity
